The subject of experiment [1] is Receptor-type tyrosine-protein kinase FLT3 (Homo sapiens), P36888 [UNDEFINED MUTATION]. Nature of the experiment: Inhibition of FLT3 ITD mutant (unknown origin) using TAMRA-Src- tide as substrate at 12.5 uM after 1 hr by fluorescence polarization assay relative to control. The gist of the method:
(§1)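 FLT3-ITD kinase inhibition by fluorescence polarization IMAP assay; each compound tested at 12.5 and 1.25 μM; percent inhibition, average of two parallel measurements.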

Experiment [2] has the same test system. The experiment can be described thus: Inhibition of FLT3 ITD mutant (unknown origin) using TAMRA-Src- tide as substrate at 1.25 uM after 1 hr by fluorescence polarization assay relative to control. Put shortly: as §1

Chain of Receptor-type tyrosine-protein kinase FLT3 (Homo sapiens), P36888 [UNDEFINED MUTATION] (P36888 whole entry, looked up, change not shown): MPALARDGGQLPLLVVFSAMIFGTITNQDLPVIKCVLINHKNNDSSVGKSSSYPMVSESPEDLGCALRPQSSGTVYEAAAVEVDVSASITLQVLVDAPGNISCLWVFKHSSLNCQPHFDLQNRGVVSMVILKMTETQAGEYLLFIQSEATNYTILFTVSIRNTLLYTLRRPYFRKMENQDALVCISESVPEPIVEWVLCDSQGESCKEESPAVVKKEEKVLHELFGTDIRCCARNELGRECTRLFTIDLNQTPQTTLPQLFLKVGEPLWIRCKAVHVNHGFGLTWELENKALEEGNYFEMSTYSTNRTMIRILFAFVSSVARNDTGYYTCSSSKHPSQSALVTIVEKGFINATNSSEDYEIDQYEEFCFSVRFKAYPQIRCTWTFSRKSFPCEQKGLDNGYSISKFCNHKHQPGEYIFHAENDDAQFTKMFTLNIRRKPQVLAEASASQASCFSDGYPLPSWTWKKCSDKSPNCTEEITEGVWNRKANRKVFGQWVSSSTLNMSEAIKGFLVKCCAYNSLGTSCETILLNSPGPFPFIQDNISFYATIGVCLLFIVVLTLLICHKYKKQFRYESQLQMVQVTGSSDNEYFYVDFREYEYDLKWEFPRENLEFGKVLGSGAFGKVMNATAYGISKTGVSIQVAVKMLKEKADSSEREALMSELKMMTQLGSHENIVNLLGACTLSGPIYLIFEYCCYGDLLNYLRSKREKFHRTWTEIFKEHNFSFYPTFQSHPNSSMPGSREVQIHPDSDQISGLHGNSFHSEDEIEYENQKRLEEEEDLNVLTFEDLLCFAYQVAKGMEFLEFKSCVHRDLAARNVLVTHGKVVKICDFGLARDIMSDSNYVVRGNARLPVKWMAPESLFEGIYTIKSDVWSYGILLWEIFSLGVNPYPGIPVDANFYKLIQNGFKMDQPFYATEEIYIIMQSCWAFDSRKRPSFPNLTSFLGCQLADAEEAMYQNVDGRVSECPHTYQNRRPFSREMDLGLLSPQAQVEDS

For the compound `COC(=O)CC[C@@H](NC(=O)c1c(C)[nH]c(/C=C2\C(=O)Nc3ccc(C(=O)O)cc32)c1C)C(=O)OC`, the inhibition in experiment [1] is above 100%; in experiment [2] it was 93.5%.

Consider `CCOC(=O)c1c(C)[nH]c(/C=C2\C(=O)Nc3ccc(C(=O)N[C@H](Cc4ccccc4)C(=O)O)cc32)c1C`, for which the inhibition in experiment [1] turned out to be 96.2%; in experiment [2], 47%.

Regarding `COC(=O)CC[C@H](NC(=O)c1c(C)[nH]c(/C=C2\C(=O)Nc3ccc(C(=O)N[C@H](CCC(=O)OC)C(=O)OC)cc32)c1C)C(=O)OC`, the inhibition was determined as 70.3% in experiment [1] and 80.4% in experiment [2].

Regarding `COC(=O)CC[C@H](NC(=O)c1ccc2c(c1)/C(=C/c1[nH]c(C)c(C(=O)N[C@H](CCC(=O)OC)C(=O)OC)c1C)C(=O)N2)C(=O)OC`, the inhibition amounted to 81.9% in experiment [1] and 43.2% in experiment [2].

On to `COC(=O)CC[C@@H](NC(=O)c1ccc2c(c1)/C(=C/c1[nH]c(C)c(C(=O)N[C@@H](Cc3ccccc3)C(=O)O)c1C)C(=O)N2)C(=O)OC`, for which the inhibition was above 100% in experiment [1] and 67.7% in experiment [2].

Take `COC(=O)CC[C@@H](NC(=O)c1ccc2c(c1)/C(=C/c1[nH]c(C)c(C(=O)N[C@H](Cc3ccccc3)C(=O)O)c1C)C(=O)N2)C(=O)OC`: the figures for the inhibition in experiment [1] and in experiment [2] were above 100% and 73%, respectively.

As for `COC(=O)[C@@H](Cc1ccccc1)NC(=O)c1c(C)[nH]c(/C=C2\C(=O)Nc3ccc(C(=O)N[C@H](Cc4ccccc4)C(=O)O)cc32)c1C`, the inhibition was above 100% in experiment [1] and 66.4% in experiment [2].

`Cc1[nH]c(/C=C2\C(=O)Nc3ccc(C(=O)O)cc32)c(C)c1C(=O)N[C@H](Cc1ccccc1)C(=O)O`: the values for the inhibition in experiment [1] and in experiment [2] were above 100% and 87%, respectively.

With `Cc1[nH]c(/C=C2\C(=O)Nc3ccc(C(=O)N[C@H](Cc4ccccc4)C(=O)O)cc32)c(C)c1C(=O)N[C@H](Cc1ccccc1)C(=O)O`, the inhibition in experiment [1] is above 100%; in experiment [2], 76.8%.

As to `Cc1[nH]c(/C=C2\C(=O)Nc3ccc(C(=O)N[C@H](Cc4ccccc4)C(=O)O)cc32)c(C)c1C(=O)O`, the inhibition in experiment [1] was above 100%; in experiment [2] it was 87.1%.

`CCOC(=O)c1c(C)[nH]c(/C=C2\C(=O)Nc3ccc(C(=O)N[C@H](CCC(=O)OC)C(=O)OC)cc32)c1C`: the results for the inhibition in experiment [1] and in experiment [2] were 79.3% and 3.1%, respectively.

Regarding `COC(=O)[C@H](Cc1ccccc1)NC(=O)c1c(C)[nH]c(/C=C2\C(=O)Nc3ccc(C(=O)N[C@H](Cc4ccccc4)C(=O)O)cc32)c1C`, the inhibition in experiment [1] came to 94.8%; in experiment [2], 18.6%.

On to `Cc1[nH]c(/C=C2\C(=O)Nc3ccc(C(=O)N[C@@H](Cc4ccccc4)C(=O)O)cc32)c(C)c1C(=O)N[C@H](Cc1ccccc1)C(=O)O`, for which the inhibition is above 100% in experiment [1] and 104% in experiment [2].

Consider `COC(=O)CC[C@H](NC(=O)c1ccc2c(c1)/C(=C/c1[nH]c(C)c(C(=O)N[C@H](Cc3ccccc3)C(=O)O)c1C)C(=O)N2)C(=O)OC`, for which the inhibition was above 100% in experiment [1] and 70.3% in experiment [2].

With `COC(=O)CC[C@@H](NC(=O)c1c(C)[nH]c(/C=C2\C(=O)Nc3ccc(C(=O)N[C@H](Cc4ccccc4)C(=O)O)cc32)c1C)C(=O)OC`, the inhibition in experiment [1] is above 100%; in experiment [2], 39.2%.

For `COC(=O)[C@@H](Cc1ccccc1)NC(=O)c1c(C)[nH]c(/C=C2\C(=O)Nc3ccc(C(=O)N[C@@H](Cc4ccccc4)C(=O)O)cc32)c1C`, the inhibition in experiment [1] was above 100%; in experiment [2], 93.5%.

Consider `COC(=O)[C@@H](Cc1ccccc1)NC(=O)c1c(C)[nH]c(/C=C2\C(=O)Nc3ccc(C(=O)O)cc32)c1C`, for which the values for the inhibition in experiment [1] and in experiment [2] were above 100% and 97.4%, respectively.

For the compound `COC(=O)CC[C@@H](NC(=O)c1c(C)[nH]c(/C=C2\C(=O)Nc3ccc(C(=O)N[C@@H](Cc4ccccc4)C(=O)O)cc32)c1C)C(=O)OC`, the inhibition in experiment [1] was above 100%; in experiment [2] it was 90.9%.

(Values after ChEMBL document CHEMBL4190404, “Synthesis and characterization of amino acid substituted sunitinib analogues for the treatment of AML” (Bioorg Med Chem Lett, 2018).)
